The term inhibition denotes the change of the read-out against control, counted positive when it falls.

Screen size: about 300,000 compounds; about 4,400 (1.5%) were called active.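 The calls were made as follows: active = mean inhibition across valid replicates above about 55% (limit read from the data); inconclusive = mean below that limit but half or more replicates reach it; inactive = mean below it, under half of replicates reach it.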 This excerpt belongs to a sample that is enriched for actives.

The nature of the experiment: Trypanosoma cruzi replication blockers in host cells – luminescence, NIH3T3 host cells, primary screen (AID 1885).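 Also: signal also drops with host cell toxicity which is not excluded here; 0% = plate median of DMSO wells and 100% = zero luminescence signal; higher percent means less beta-gal luminescence so fewer parasites.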 Particulars: T. cruzi beta-gal in NIH3T3, luminescence, 90 h; stronger effect = higher value; concentration not given here. The method in brief: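 Incubation – ≥90 h infection period, 3 h prior cell attachment · System – NIH/3T3 fibroblasts plus reporter T. cruzi · Doses – compound pinned at 50 nL/well, DMSO · Read-out basis – percent inhibition of parasite-derived β-gal signal · Signal – luminescent β-galactosidase signal after 60 min lysis · Also added – 5000 T. cruzi trypomastigotes/well · Medium – Low-serum DMEM with 2% FBS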
For the compound `CCCNC(=O)CCc1c(C)nc2c(c(C)nn2-c2ccccc2)c1C`, the inhibition is 28% (inactive). Under `O=C(CCc1ccccc1)Nc1ncc([N+](=O)[O-])s1` stands 86.1% (active). The same measure for `CCCCN(C(=O)c1ccc(S(=O)(=O)N2CCOCC2)cc1)C1CCS(=O)(=O)C1` (stereo not drawn): -3.57% (inactive); for `C=CCNC(=S)N/N=C/c1ccc(C)s1`: 50.5% (inactive). With `O=C(NC1CCN(Cc2ccccc2)CC1)c1cc(Br)c(Br)[nH]1`, the inhibition is 70.3% (active). The same measure for `Cc1ccccc1OCC(O)CN1CCN(c2ccccn2)CC1` (stereo not drawn): 0.87% (inactive).

For `CCCNC(=O)CCc1c(C)nc2c(c(C)nn2-c2ccc(C)cc2)c1C`, the inhibition is 63.7% (active). Under `NC(=O)c1ccccc1NC(=O)c1ccccc1F` stands -8.84% (inactive); under `COc1ccc(-c2cc(C(=O)N3CCN(Cc4ccc5c(c4)OCO5)CC3)on2)cc1OC`, -12.7% (inactive). The same measure for `CCCCn1c(N)c(N(CC(C)C)C(=O)CSc2ccc([N+](=O)[O-])cc2)c(=O)[nH]c1=O`: 6.23% (inactive); for `O=C(COc1ccc(Cl)cc1)NCCS(=O)(=O)N1CCN(c2ccc(F)cc2)CC1`: 11.2% (inactive). Under `CCNS(=O)(=O)c1ccc(NC(=O)Nc2cccc(C(F)(F)F)c2)cc1` stands 61.3% (active); under `COc1ccccc1C(CNC(=O)c1cccc(NS(=O)(=O)c2ccc(Br)cc2)c1)N(C)C` (stereo not drawn), 0.0669% (inactive). Regarding `Cc1ccc(NC(=O)CSCC(=O)Nc2sccc2C#N)cc1`, the inhibition is -1.58% (inactive). The same measure for `NC(=S)Nc1c(Cl)cccc1Cl`: -4.22% (inactive); for `CC(Oc1ccccc1[N+](=O)[O-])C(=O)N/N=C/c1ccoc1` (stereo not drawn): -8.31% (inactive).

Regarding `COc1ccc2oc(=O)cc(-c3cc4ccccc4o3)c2c1`, the inhibition is 0.932% (inactive). As to `COc1cc2c(cc1OC)C(C(=O)NCc1ccco1)C1c3ccccc3CCN1C2=O` (stereo not drawn), the inhibition was 7.27% (inactive). Under `O=C(CN1CCN(S(=O)(=O)c2ccc(Br)cc2)CC1)Nc1ccccc1C(=O)c1ccccc1` stands 56% (active).

With `COc1ccc(C2CC(=O)Oc3ccc(C(C)(C)C)cc32)cc1` (stereo not drawn), the inhibition was -9.82% (inactive). Take `O=C1CC(Sc2ncn[nH]2)C(=O)N1c1ccccc1` (stereo not drawn): the inhibition is 23.3% (inactive). Turning to `Cc1ccc(-c2ccc(/C=N/NC(=O)CN3CCOCC3)o2)cc1[N+](=O)[O-]`, the inhibition is -11.4% (inactive). The same measure for `Cc1cccc(/C=N/NC(=O)CNc2cccc3ccccc23)n1`: -0.344% (inactive); for `CCOc1ccc(NC(=O)CN(C)C(=O)c2c(C)noc2C)cc1OCC`: 0.476% (inactive); for `Cc1cccnc1NC(=O)c1cccc(S(=O)(=O)N2CCN(c3ccc(F)cc3)CC2)c1`: 13.5% (inactive). The same measure for `NC(N)=Nc1nc(-c2ccccc2)c2cc(Cl)ccc2n1`: 65.4% (active); for `c1ccc(Cc2ccc(OCCn3ccnc3)cc2)cc1`: 28.2% (inactive). In the case of `CN(c1ccccc1)S(=O)(=O)c1cccc(C(=O)NNC(=O)c2ccncc2)c1`, the inhibition was 5.43% (inactive).

For the compound `COC(=O)c1cnc(Nc2cc(C)ccc2OC)c2ccccc12`, the inhibition is -8.82% (inactive). Turning to `Oc1ccc(/C=N/Nc2nc(-c3ccccc3F)nc3ccccc23)c(O)c1`, the inhibition was -4.73% (inactive). Under `Cc1ccccc1NC(=O)NCC1CCN(Cc2cccc(Cl)c2)CC1` stands 57.5% (active); under `O=C1CN(C(=O)c2cc(F)cc(F)c2)c2ccccc2N1`, -7.57% (inactive). `COc1cccc(Cn2cc(/C=N/NC(=O)c3cc(O)cc(O)c3)c3ccccc32)c1`: the inhibition is -8.85% (inactive).

On to `COc1cc(/C=C2\CCCc3c2nc2ccccc2c3C(=O)O)cc(Cl)c1O`, for which the inhibition is 6.47% (inactive). Under `Cc1ccc(S(=O)(=O)NCCC(=O)NC2CCN(Cc3ccccc3)CC2)cc1` stands 38% (inactive); under `NC(=O)c1c(NC(=O)c2ccccc2)sc2c1CCCC2`, 12.5% (inactive). Turning to `COc1ccc2[nH]c(C)c(CCN(Cc3cccs3)C(=S)Nc3ccccc3OC)c2c1`, the inhibition is 60% (active). On to `CCC(=O)Nc1ccc(C(=O)Nc2cccc(OC)c2)cc1`, for which the inhibition is -19% (inactive).

As to `Cc1ccc(S(=O)(=O)N2CCN(C(=O)c3ccccc3-c3nc4ccccc4s3)CC2)c(C)c1`, the inhibition was -3.66% (inactive). Under `CCSc1nc2sc3c(c2c(=O)n1-c1ccc(C)cc1)CCN(C)C3` stands 21.6% (inactive).

`CN1CCN(c2ccc(S(=O)(=O)N3CCOCC3)cc2NC(=O)CCc2ccccc2)CC1`: the inhibition is 54.9% (active).

As to `C=CCn1c(SCCOc2ccc(OC)cc2)nnc1C(NC(=O)c1ccc(OC)cc1)C(C)C` (stereo not drawn), the inhibition was 4.8% (inactive).

As to `O=C(Nc1ccc(OC(F)(F)F)cc1)c1ccc2c(c1)no[n+]2[O-]`, the inhibition was 34.6% (inactive). For `CC(C)(C)NC(=O)CN1CCC(NC(=O)C23CC4CC(CC(C4)C2)C3)CC1`, the inhibition was 26.6% (inactive). Regarding `CCOc1cc(C(=O)O)ccc1OCCOc1ccccc1`, the inhibition was 3.5% (inactive). With `Cc1ccccc1N1CCN(CCCOc2ccc3c(C)cc(=O)oc3c2)CC1`, the inhibition was 60% (active). The same measure for `O=C(CCl)NNc1nc(-c2ccccc2)c2cc(Cl)ccc2n1`: 3.67% (inactive); for `NC(=S)N/N=C/c1coc2cc(Cl)ccc2c1=O`: -10.9% (inactive); for `CN(C1CCS(=O)(=O)C1)S(=O)(=O)c1ccc2ccccc2c1` (stereo not drawn): -3.79% (inactive). For `Cc1ccccc1C(=O)NCC(c1ccco1)N1CCc2ccccc21` (stereo not drawn), the inhibition was 12% (inactive). Under `COC(=O)c1[nH]c2ccccc2c1NC(=O)CN1CCCc2ccccc21` stands 67.6% (active). Under `O=C(NCC(c1ccco1)N1CCc2ccccc21)c1cccc(F)c1` (stereo not drawn) stands -6.59% (inactive); under `Cc1cc(C)c(C)c(S(=O)(=O)N2CCN(C(=O)c3ccc4c(=O)n5c(nc4c3)CCC5)CC2)c1C`, -5.27% (inactive); under `CCCCn1c(N)c(N(Cc2ccccc2OC)C(=O)COc2cc(C)ccc2Cl)c(=O)[nH]c1=O`, 6.73% (inactive). As to `COC(=O)C1=CN(Cc2ccc(OC)cc2)C=C(C(=O)OC)C1c1ccc(O)c(OC)c1`, the inhibition is 11.3% (inactive). As to `COc1ccc(NC(=O)c2cc(-c3ccc(C)o3)nc3ccccc23)cc1`, the inhibition was 14.8% (inactive). The same measure for `Oc1c(CN2CCN(c3ccc(F)cc3)CC2)cc(Cl)c2cccnc12`: 59.9% (active); for `CCN1C(=O)[C@@H]2[C@@H](c3ccc(-c4ccc(OC)cc4)c(OC)c3)N3CCC[C@@]3(C(=O)OC)[C@@H]2C1=O`: -10.1% (inactive); for `Cc1ccc(Nc2c3c(nc4ccccc24)CCC3)cc1`: 39.2% (inactive). As to `CCn1c(/C=C/c2ccc([N+](=O)[O-])o2)nc2ccccc2c1=O`, the inhibition is 85.9% (active). Under `O=C(NC1CCCCC1)C1CC(=O)N(CCc2ccccc2)C1` (stereo not drawn) stands -16.2% (inactive); under `N#Cc1c(/N=C/N2CCCC2)oc(-c2ccccc2)c1-c1ccccc1`, 37.2% (inactive).

Turning to `CCCCCCCCCCCCN1[C@@H](CC(C)=O)c2cc(F)cc(F)c2S1(=O)=O`, the inhibition was 39.5% (inactive).

As to `COc1ccc(N(CC(=O)Nc2cccc3ccccc23)S(C)(=O)=O)c(OC)c1`, the inhibition is -7.06% (inactive). Consider `CCC(C)(C)n1nnnc1C(c1cccs1)N1CCN(Cc2ccccc2)CC1` (stereo not drawn), for which the inhibition was 5.19% (inactive).

Turning to `COc1ccccc1NC(=O)C(C)OC(=O)c1ccc(-n2cnnn2)cc1` (stereo not drawn), the inhibition was -5.21% (inactive). The same measure for `COc1ccc(C2=NN(C(=O)c3cccnc3)C(c3ccccc3)C2)cc1` (stereo not drawn): 3.02% (inactive); for `CC1CCCCN1S(=O)(=O)c1ccc(C(=O)Nc2nnc(-c3cccs3)o2)cc1` (stereo not drawn): 43.1% (inactive); for `O=C(COC(=O)c1ncc(Cl)c(Cl)c1Cl)NNC(=O)c1ccccc1`: -29.7% (inactive).

On to `CN(CC(=O)Nc1ccc(S(=O)(=O)N2CCCC2)cc1)Cc1ccc(Cl)c(Cl)c1`, for which the inhibition was 55.8% (active). The same measure for `CCc1nc(NCCO)c(C#N)c2c1CCCC2`: -15% (inactive); for `CC(=O)c1cccc(CN2CCC(CO)(Cc3ccccc3)CC2)c1`: 11.2% (inactive); for `COc1cccc(NC(=O)CN(C)C(=O)CSC(=S)N2CCCC2)c1`: -6.94% (inactive).

Consider `O=C(CN1CCN(C/C=C/c2ccccc2)CC1)Nc1ccc(F)cc1F`, for which the inhibition is 32.3% (inactive). The same measure for `O=C(Cc1ccc(S(=O)(=O)N2CCOCC2)s1)N1CCN(c2ccc(C(F)(F)F)cc2[N+](=O)[O-])CC1`: 31% (inactive). As to `O=C1CN(C(=O)COc2c(Cl)cccc2Cl)c2ccccc2N1`, the inhibition was -8.97% (inactive).

Take `CSCCC(NC(=O)COc1ccccc1)C(=O)OCCOc1ccc(F)cc1` (stereo not drawn): the inhibition was -11.5% (inactive). As for `CCc1ccc(Oc2nc([N+](=O)[O-])nn2C)cc1`, the inhibition is 66.5% (active).

With `COc1ccc(C(=O)Cc2cnn(-c3ccccc3)c2)c(O)c1`, the inhibition was 33.1% (inactive).

With `CCOC(=O)/C(=C\c1ccc([N+](=O)[O-])cc1)C(=O)c1cc(C(C)=O)c(Nc2ccccc2)s1`, the inhibition is 55.8% (active). Take `CCc1ccccc1NC(=O)c1ccc2snnc2c1`: the inhibition was -10.4% (inactive). `Cc1ccc(-c2c(C)n([O-])c3c([n+]2=O)CCC3)cc1`: the inhibition is -4.48% (inactive). Regarding `CCN1CCN(C(c2cccnc2)c2cc(Cl)c3cccnc3c2O)CC1` (stereo not drawn), the inhibition is 57.7% (active). The same measure for `CS(=O)(=O)N1CCN(C(=O)CSc2ccccc2)CC1`: -1.63% (inactive). As to `COc1ccc(F)cc1S(=O)(=O)NCC(c1ccc2c(c1)OCO2)N1CCN(C)CC1` (stereo not drawn), the inhibition is -3.53% (inactive). `Cn1c(=O)n(C)c2cc(NS(=O)(=O)c3ccc(F)cc3)ccc21`: the inhibition is 2.2% (inactive). The same measure for `COc1ccc(NC(=O)CSc2nc(NS(=O)(=O)c3ccc(C)cc3)cc(=O)[nH]2)cc1`: 7.86% (inactive). Take `COc1ccccc1CN1CCCC(N2CCN(c3ccc(F)cc3)CC2)C1` (stereo not drawn): the inhibition was 57.3% (active). Under `C=CCNC(=S)/N=c1/ccccn1Cc1ccccc1` stands 36.1% (inactive); under `COc1cc(C(=O)NNC(=O)c2ccc(S(=O)(=O)N3CCCCC3)cc2)cc(OC)c1OC`, -12.8% (inactive); under `CCN(CC(=O)NCc1cccs1)S(=O)(=O)c1ccc(NC(C)=O)cc1`, -2.26% (inactive).

In the case of `CCc1noc(C)c1C(=O)NNC(=O)c1ccc(F)cc1`, the inhibition was -6.32% (inactive). Take `O=C(CSc1ccc(-c2ccc(Br)cc2)nn1)NCC1CCCO1` (stereo not drawn): the inhibition was -13.2% (inactive).

The record behind these values is PubChem BioAssay AID1885 (Broad Institute, 2009).
